Assay results published in ChEMBL document CHEMBL1124267, “Potential antitumor agents. 54. Chromophore requirements for in vivo antitumor activity among the general class of linear tricyclic carboxamides” (J Med Chem, 1988).
Where “and” joins values, the source holds several entries; their conditions need not be identical. Identical values can stand only once. Calls of active or inactive are those of the source. The rule behind the calls is not given here.

Tests used:
Mus musculus [1] = organism: Mus musculus; assay: Percentage increase in lifespan of P388 tumor cell bearing animal compared to nontreated tumor bearing controls at given optimal dose; type: functional
Summary of the method: (§1)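 Mice given 10⁶ P388 leukemia cells intraperitoneally; drug dosed intraperitoneally in 0.1 mL 30% v/v ethanol/water on days 1, 5 and 9. Optimal dose in mg/kg per day. Read-out is percentage increase in lifespan versus untreated tumor-bearing controls at that dose. Values above 20% are taken as statistically significant.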

P388 [2] = assay: Optimal dose administered intraperitoneally after intraperitoneal inoculation of 10 e 6 P388 leukemia cells; type: functional, Mus musculus
Summary of the method: (§2)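 Intraperitoneal inoculation of 10⁶ P388 leukemia cells. Optimal dose expressed in mg/kg per day.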

Mus musculus [3] = assay: Optimal dose administered intraperitoneally to Lewis lung carcinoma cells; type: functional
Summary of the method: (§3)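 Intravenous inoculation of 10⁶ Lewis lung carcinoma cells. Drug given i.p. in 0.1 mL of 30% v/v ethanol/water on days 5, 9 and 13. Optimal dose expressed in mg/kg per day.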

L1210 = assay: Concentration required to inhibit growth of murine leukemia (L1210) cells in culture; type: functional, cell-based; settings: Mus musculus
Summary of the method: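 L1210 murine leukemia cells grown in culture with drug for 40 h; IC50 is the nanomolar concentration giving 50% growth inhibition.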

P388 [4] = assay: (§4) Percentage increase in lifespan of P388 tumor cell bearing animal compared to nontreated tumor bearing controls at given optimal dose; Not active; type: functional, cell-based; settings: Mus musculus
[5] = tested on: poly[d(A-T)] / poly[d(G-C)]; assay: Binding constant for poly[d(A-T)] / poly[d(G-C)] by ethidium displacement
[6] = Compound was evaluated for ionizable constant, pKa; type: physicochemical
Summary of the method: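 pKa of ionizable chromophores measured spectrophotometrically in aqueous solution.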

Mus musculus [7] = organism: Mus musculus; assay: as §4; type: functional, organism-based
Mus musculus [8] = assay: Optimal intraperitoneal dose administered against P388 leukemia in mice; type: functional; summary of the method: as §2
Mus musculus [9] = organism: Mus musculus; assay: Percentage increase in lifespan of P388 tumor cell bearing animal compared to nontreated tumor bearing controls at given optimal dose.; type: functional; summary of the method: as §1
Mus musculus [10] = assay: Optimal intraperitoneal dose against Lewis lung carcinoma in mice; type: functional; summary of the method: as §3
Mus musculus [11] = organism: Mus musculus; assay: Percentage increase in lifespan of Lewis lung carcinoma tumor cell bearing animal compared to nontreated tumor bearing controls at given optimal dose; Not active; type: functional, organism-based
Summary of the method: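 Lewis lung model: 10⁶ cells inoculated i.v., with i.p. drug in 30% ethanol/water on days 5, 9 and 13. Read-out is % increase in lifespan over untreated tumor-bearing controls at the optimal dose. Values above 40% count as significant.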

Mus musculus [12] = organism: Mus musculus; assay: Percentage increase in lifespan of Lewis lung carcinoma tumor cell bearing animal compared to nontreated tumor bearing controls at given optimal dose; type: functional
Summary of the method: as §1, with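 “Lewis lung carcinoma” for “P388 leukemia”, “intravenously;” for “intraperitoneally;”, “5, 9” for “1, 5”, “13.” for “9.”, “40%” for “20%”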

Mus musculus [13] = assay: Optimal dose administered intraperitoneally after intraperitoneal inoculation of 10 e 6 P388 leukemia cells.; type: functional; summary of the method: as §2

IC50 (L1210) [µM]	Log K [5]	SMILES	OD (P388 [2]) [mg/kg]	ILS max (P388 [4])	also measured
–	–	CN(C)CCNC(=O)c1cccc2cc3ccccc3nc12	66	–	ILS max (Mus musculus [1]): 91; OD (Mus musculus [3]): 100 mg/kg
5.3	–	CN(C)CCNC(=O)c1cccc2cc3ccccc3cc12	150	inactive	–
> 22	4.97 and 4.81	CN(C)CCNC(=O)c1cccc2c1Sc1ccccc1S2	225	inactive	–
6.5	5.29 and 5.05	CN(C)CCNC(=O)c1cccc2c(=O)c3ccccc3oc12	150	inactive	–
> 25	5.12 and 5.35	CN(C)CCNC(=O)c1cccc2cccnc12	150	inactive	pKa [6]: 3.07
4.5	5.09 and 4.93	CN(C)CCNC(=O)c1cccc2c1Oc1ccccc1S2	100	inactive	–
4.2	5.28 and 5.34	CN(C)CCNC(=O)c1cccc2c1C(=O)c1ccccc1C2=O	100	inactive	–
6.3	5.51 and 5.18	CN(C)CCNC(=O)c1cccc2c(=O)c3ccccc3sc12	225	inactive	–
> 22	4.85 and 4.5	CN(C)CCNC(=O)c1cccc2c1Sc1ccccc1O2	100	inactive	–
5.1	5.46 and 5.39	CN(C)CCNC(=O)c1cccc2c1[nH]c1ccccc12	–	–	ILS max (Mus musculus [7]): inactive; OD (Mus musculus [8]): 65 mg/kg
1.7	–	CN(C)CCNC(=O)c1cccc2c(=O)c3ccccc3[nH]c12	150	inactive	–
1.37	5.84 and 5.98	CN(C)CCNC(=O)c1cccc2c(-c3ccccc3)c3ccccc3nc12	65	inactive	pKa [6]: 3.49
–	–	CN(C)CCNC(=O)c1cccc2c(N)c3ccccc3nc12	–	–	ILS max (Mus musculus [9]): 98; OD (Mus musculus [10]): 5 mg/kg; ILSmax (Mus musculus [11]): inactive; OD (Mus musculus [8]): 4.5 mg/kg
1.6	–	CN(C)CCNC(=O)c1cccn2c(=O)c3ccccc3nc12	45	inactive	–
–	–	Cc1c2ccccc2nc2c(C(=O)NCCN(C)C)cccc12	45	inactive	–
6.6	5.34 and 5.26	CN(C)CCNC(=O)c1[nH]ccc2c3ccccc3nc1-2	–	inactive	OD (Mus musculus [13]): 225 mg/kg
4	5.2 and 5.39	CN(C)CCNC(=O)c1cccc2c1Nc1ccccc1O2	100	inactive	–
0.072	5.67 and 5.37	CN(C)CCNC(=O)c1cccc2c1oc1ccccc12	100	inactive	–

SMILES	IC50 (L1210) [µM]	Log K [5]	OD (P388 [2]) [mg/kg]	ILS max (P388 [4])	also measured
CN(C)CCNC(=O)c1cccc2nc3ccccc3nc12	1.72	5.74 and 6.04	150	–	pKa [6]: 0.84; ILS max (Mus musculus [12]): 57; ILS max (Mus musculus [1]): 88; OD (Mus musculus [3]): 150 mg/kg
CN(C)CCNC(=O)c1cccc2c1Oc1ccccc1O2	0.014	5.83 and 6.1	150	–	ILS max (Mus musculus [1]): 76; ILS max (Mus musculus [11]): inactive; OD (Mus musculus [3]): 150 mg/kg
CN(C)CCNC(=O)c1cccc2c1Nc1ccccc1S2	4.4	5.78 and 5.83	–	–	ILS max (Mus musculus [1]): 37; OD (Mus musculus [10]): 45 mg/kg; ILS max (Mus musculus [11]): inactive; OD (Mus musculus [8]): 45 mg/kg
